From PubChem BioAssay
CRFBP-R2 block = antagonists of CRF-BP/CRF-R2 complex, primary screen, cell-based, HEK293, calcium dye fluorescence, uHTS; CRF-induced calcium fluorescence; inhibition, % at 11.8 µM; 350,000 compounds, 0.59% hits;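 active = inhibition of the ligand-induced calcium signal above about 50% at the single tested concentration, limit read from the data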
RTF Ca sens act = cardiac RTF calcium sensitivity activators, primary screen, biochemical, IANBD-TnC fluorescence, EC20 calcium | Troponin I, cardiac muscle (Homo sapiens) + Troponin T, cardiac muscle (Homo sapiens) + … | IANBD-labeled TnC RTF fluorescence at EC20 calcium; 0% EC20 calcium, 100% full calcium | activation, % at 7.2 µM | 340,000 compounds, 0.24% hits | AID 493008, 2010;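 active = activation above the mean over all tested compounds plus 3 SD, cut at about 30% in these data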;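 note: rise in fluorescence read as greater calcium sensitivity of cardiac thin filaments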
CRFBP-R2 agonist = agonists of CRF-BP/CRF-R2 complex, primary screen, cell-based, HEK293, calcium dye fluorescence, uHTS. CRF-binding protein / CRF receptor 2 complex (human). 350,000 compounds, 0.46% hits. activation, % at 13.2 µM. calcium dye fluorescence (FLIPR); percent of saturating CRF peptide response;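 active = activation of at least 50%, plus an integration ratio under a set limit after plate pattern correction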;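 note: plate controls were neutral control wells without compound for no effect and CRF at EC100 for full effect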
RTF Ca sens inh = cardiac RTF calcium sensitivity inhibitors, primary screen, biochemical, IANBD-TnC fluorescence, EC70 calcium | inhibition, % at 7.15 µM | 340,000 compounds, 0.12% hits | AID 493244, 2011 | Troponin I, cardiac muscle (Homo sapiens) + Troponin T, cardiac muscle (Homo sapiens) + … | IANBD-labeled cardiac RTF, Ca2+ fluorescence;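 active = inhibition above the mean inhibition of all tested compounds plus 3 SD, cut at about 17% in these data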;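 note: assay run at fixed EC70 calcium of 1.6 mM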
DDE Tn7 FP inh = inhibitors of Tn7 peptide binding to fibrin DD(E), primary screen, biochemical, fluorescence polarization, human fibrin, Tn7 probe; Fibrinogen beta chain (Homo sapiens), P02675; FP displacement of FITC-Tn7 peptide from fibrin DD(E); 0% = median of compound wells per plate; inhibition, % at 8.3 µM; 370,000 compounds, 0.13% hits;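 active = inhibition above the mean of compounds falling within the control limits plus 3 SD of them, cut at about 14% in these data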;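 note: 0% = plate median of compound wells and 100% = 10 µM Aha-Tn7 peptide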
Target sequence (P02675 whole entry, looked up): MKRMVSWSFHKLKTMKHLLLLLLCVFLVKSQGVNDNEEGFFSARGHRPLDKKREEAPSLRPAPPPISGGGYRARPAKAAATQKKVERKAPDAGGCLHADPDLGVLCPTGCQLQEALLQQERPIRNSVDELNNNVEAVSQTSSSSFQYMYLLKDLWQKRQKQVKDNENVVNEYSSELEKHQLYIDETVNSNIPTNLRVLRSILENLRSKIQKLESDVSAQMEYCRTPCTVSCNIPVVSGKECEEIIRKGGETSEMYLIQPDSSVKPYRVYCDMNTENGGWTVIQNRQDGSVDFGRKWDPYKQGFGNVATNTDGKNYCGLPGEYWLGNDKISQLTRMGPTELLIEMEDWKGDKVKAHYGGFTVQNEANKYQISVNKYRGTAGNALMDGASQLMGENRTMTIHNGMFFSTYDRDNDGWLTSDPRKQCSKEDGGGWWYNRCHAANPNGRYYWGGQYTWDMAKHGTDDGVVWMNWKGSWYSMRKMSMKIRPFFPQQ
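assay system = human clot-derived fibrin DD(E) complex | quantity = Fibrin-DD(E) at 2 µM final | timing = 10 min preincubation, 3 h with tracer, room temperature | signal = fluorescence polarization | measure = percent inhibition | benchmarks = high control wells with 10 µM unlabelled Aha-Tn7 peptide (full inhibition) | replicates = singlicate testing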
DDE Tn6 FP inh = inhibitors of Tn6 peptide binding to fibrin DD(E), primary screen, biochemical, fluorescence polarization, human fibrin, Tn6 probe; Fibrin DD(E) TRITC-Tn6 fluorescence polarization displacement; 370,000 compounds, 0.21% hits; inhibition, % at 8.3 µM; AID 720509, 2013; Fibrinogen beta chain (Homo sapiens), P02675;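 active = inhibition above a per-campaign cutoff: mean of compounds within control limits plus 3 SD, cut at about 15% in these data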;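 note: 0% = median of all compound wells on the plate and 100% = blocking peptide control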
The depositor's hits bear a star; nt = no result shown. Hits are enriched below; roughly 1.4% of the tested compounds scored in any of these assays.

SMILES | CRFBP-R2 block | RTF Ca sens act | CRFBP-R2 agonist | RTF Ca sens inh | DDE Tn7 FP inh | DDE Tn6 FP inh
COc1ccc(-c2nnc(NC(=O)c3ccc(S(=O)(=O)N4COCC4(C)C)cc3)o2)cc1 | -10 | 5 | 0 | -5 | 3 | 3
O=C1C(Cl)=C(Nc2ccc3cn[nH]c3c2)C(=O)c2ccccc21 | 95* | 2 | -4 | 4 | 3 | -4
Cc1ccccc1C(=O)NCC(=O)OC1CCCCC1=O (stereo not given) | 68* | -2 | 5 | -11 | -7 | -3
CCCNC(=O)C1CCN(S(=O)(=O)c2c(C)noc2/C=C\c2ccc(OC)cc2)CC1 | 9 | 1 | -5 | -1 | -5 | 0
N#Cc1ccc(CN2CCN(C(=O)C3CC(=O)N(c4ccc5c(c4)OCCO5)C3)CC2)cc1 (stereo not given) | 7 | nt | -1 | nt | -4 | 2
C#CCOCCOCCOCCNc1nc(N2CCN(C(=O)CCCCCCCCCCNC(=O)[C@H]([C@@H](C)CC)n3cc(CCCCCN)nn3)CC2)nc(N2CCN(C(=O)CCCCCCCCCCNC(=O)[C@H](CO)n3cc(CCCCCN)nn3)CC2)n1 | -42 | -2 | 77* | -8 | nt | nt
CN(C)c1ccc(/C=C2\C(=N)N3N=C(CC(=O)N4CCCCC4)SC3=NC2=O)cc1 | -65 | 29 | 55* | -20 | -5 | -6
COCCCNC(=O)C[C@H]1C[C@@]2(C(=O)OC)C(=C[C@H](C(C)C)O[C@@H]2C2CC2)N(CCC2=CCCCC2)C1=O | nt | nt | nt | nt | 5 | 6
Cc1ccc(S(=O)(=O)N2CCOCC2)cc1C(=O)NC1CCN(Cc2ccccc2)CC1 | 56* | -3 | 3 | -3 | -9 | -3
O=C(Nc1ncc([N+](=O)[O-])s1)c1cccc([N+](=O)[O-])c1 | 70* | -2 | 66* | -3 | 4 | 1
O=C(O[C@H]1CC[C@@]23CCCN2C(=O)CCC[C@H]3C1)N1CCOCC1 | nt | nt | nt | nt | 0 | 4
COc1ccc(NC(=O)C2(C)Cc3c(-c4ccc(N(C)C)cc4)ccnc3O2)cc1 (stereo not given) | nt | nt | nt | nt | 4 | -6
Cn1cc(/C=C2\SC(=O)NC2=S)c2ccccc21 | -13 | 7 | 27 | -7 | 16* | -1
O=C(Cn1c(=O)[nH]c2sc3c(c2c1=O)CCCC3)NCC1CCCO1 (stereo not given) | -11 | 6 | 0 | 9 | 1 | 10
COc1ccc2c(c1)-c1nc(/N=C/c3c(O)ccc4ccccc34)sc1CC2 | 10 | 3 | -2 | -18 | -1 | 6
CN1/C(=C/C=C(/C#N)C(N)=O)C(C)(C)c2ccccc21 | -35 | 9 | 13 | -4 | -5 | 3
CCOP(=O)(OCC)C(Nc1cccc([N+](=O)[O-])c1)c1ccccc1 (stereo not given) | 84* | -1 | 0 | 3 | 0 | -4
CSc1nc(-c2ccc(N(C)C)cc2)c(C#N)c(=O)n1C | -29 | 2 | 62* | -6 | -3 | 1
O=C(c1ccc(Cl)cc1)N(Cc1ccc(Br)cc1)N1C(=O)CCC1=O | -9 | -2 | -3 | -3 | 4 | -11
CCCC1=NN2C(=N)/C(=C\c3cc(C)n(-c4cc(C)cc(C)c4)c3C)C(=O)N=C2S1 | -60 | -10 | 51* | -8 | -6 | 9
O=C(NCCc1ccc(F)cc1)c1ccc2c(c1)ncn2C1CCCCC1 | nt | nt | nt | nt | -1 | -3
Cn1c2ccccc2c(=O)c2c(=O)n(C3CCCCC3)c(-c3ccco3)nc21 | 33 | -3 | 99* | -1 | -1 | 0
CN(C)c1ccc(/C=C2\SC(=O)N(CC(O)Cn3c4ccccc4c4ccccc43)C2=O)cc1 (stereo not given) | -103 | 55* | 96* | -16 | 1 | 0
COc1ccc(C2C(C#N)=C(N)SC(N)=C2C#N)cc1OC | -28 | 36* | 19 | -59 | -13 | -1
O=C(Nc1ccc(C(=O)N2CCCC2)cc1)C1CCCCC1 | -2 | 2 | 4 | -7 | -5 | 0
CCOC(=O)C1CCCN(C(=O)c2ccc(Cl)c(S(=O)(=O)N3CCCCC3)c2)C1 (stereo not given) | 53* | -1 | 0 | -6 | -3 | -8
